Data: publication PMC6467756 (Journal of medicinal chemistry, 2019)
Entries after “also recorded” stand apart in the source; their conditions may differ. Like-named read-outs stand apart in the source and are kept apart here. One block for each compound: values may come before it.

How the values were obtained:
[1] = target: T1, Recombinant human glyoxalase I (GLO1) (Homo sapiens, UniProt Q04760); experiment: Human Glyoxalase 1 enzyme assay; format: biochemical; settings: for GLO1 inhibition compared with 8-MSQ, in words: SAR statement
T1 sequence (Q04760 2-184 limits assumed): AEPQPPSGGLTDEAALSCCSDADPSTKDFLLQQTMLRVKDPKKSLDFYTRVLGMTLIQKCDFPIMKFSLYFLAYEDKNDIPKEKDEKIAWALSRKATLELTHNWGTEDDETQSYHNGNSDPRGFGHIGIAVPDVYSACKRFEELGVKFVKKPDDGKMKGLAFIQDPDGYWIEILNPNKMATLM
Method in brief: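 Recombinant human GLO1 (40 ng) was preincubated 15–20 min with test compound in 100 mM sodium phosphate, pH 7.0. Substrate was GSH and methylglyoxal (each from 100 mM stock) mixed in buffer and left 20 min at room temperature to form hemithioacetal, then added. DMSO ≤5% final. A240 read every minute for 8 min. Rates were normalized to the uninhibited control (100%) after no-enzyme background subtraction. IC50s were benchmarked against a reference N-hydroxypyridone inhibitor. Library screens used 200 and 50 µM fragment, with a >50% inhibition hit threshold.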

mice = experiment: Observational assessment of toxicity after i.p. dosing; format: in vivo
human GLO1 = settings: cited from earlier work
FVB/NJ mice [2] = experiment: Open field test; format: in vivo; settings: 12.5 mg/kg i.p., 90 min after injection, 30 min test
Method in brief: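 Male and female FVB/NJ mice, 108–148 days old, tested in the light phase, were given 12.5 mg/kg i.p. or vehicle ([…]). After 90 min in the home cage, each was placed centrally in a 43×43×33 cm chamber under dim light inside a sound- and light-attenuating box for 30 min of free exploration. An infrared beam grid tracked distance traveled.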

FVB/NJ mice [3] = experiment: Forced swim test; format: in vivo; settings: 12.5 mg/kg i.p., 120 min before test, p=0.041
MG levels in brain = experiment: Brain methylglyoxal; format: in vivo; settings: for MG per mg brain tissue: mice, 30-240 min post-dose, vehicle 1.1 ± 0.3
Method in brief: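 Separate mouse cohort dosed i.p. at 12.5 or 25 mg/kg. Brains collected at 30, 60, 120 and 240 min post-dose, n=3 per time point. Under isoflurane, mice were perfused transcardially with PBS, then brains were weighed, flash-frozen and stored at −80 °C. Tissue was minced, extracted with acetonitrile, bead-homogenized, centrifuged and filtered (2 µm). MG was quantified by LC-MS/MS against an 11-point 5–5000 ng/mL curve spiked into blank brain, expressed per mg wet tissue.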

improvement in inhibition relative to 8-MSQ ([1]; ratio of IC50 values vs 8-MSQ): ~ 14 fold
SMILES: O=S(=O)(Nc1cccc2cccnc12)c1ccccn1 [Compound 23, N-(Quinolin-8-yl)pyridine-2-sulfonamide]

SMILES: CS(=O)(=O)Nc1ccc(N2CCOCC2)c2cccnc12 [Compound 46, N-(5-Morpholinoquinolin-8-yl)methanesulfonamide]
GLO1 inhibition compared with 8-MSQ, in words [1]: not well tolerated

SMILES: CS(=O)(=O)Nc1ccc(N2CCCCC2)c2cccnc12 [Compound 45, N-(5-(Piperidin-1-yl)quinolin-8-yl)methanesulfonamide]
GLO1 inhibition compared with 8-MSQ, in words [1]: not well tolerated

SMILES: N#Cc1ccccc1S(=O)(=O)Nc1cccc2cccnc12 [Compound 20, 2-Cyano-N-(quinolin-8-yl)benzenesulfonamide]
GLO1 inhibition compared with 8-MSQ, in words [1]: not tolerated

SMILES: O=S(=O)(Nc1ccc(-c2ccc(Cl)cc2)c2cccnc12)c1ccccn1 [Compound 48, N-(5-(4-Chlorophenyl)quinolin-8-yl)pyridine-2-sulfonamide]
observed toxicity (mice; i.p. doses of 50 mg/kg and higher): visibly toxic

loss of affinity compared to 8-MSQ ([1]; ratio of IC50 values vs 8-MSQ): ~ 2 fold
SMILES: Cc1ccc2cccc(NS(C)(=O)=O)c2n1 [Compound 7, N-(2-Methylquinolin-8-yl)methanesulfonamide]

GLO1 inhibition compared with 8-MSQ, in words [1]: slight increase in inhibition
SMILES: Cc1ccc2cccc(NS(=O)(=O)c3ccccc3)c2n1 [Compound 9, N-(2-Methylquinolin-8-yl)benzenesulfonamide]

SMILES: CS(=O)(=O)Nc1ccc(-c2cncnc2)c2cccnc12 [Compound 39, N-(5-(Pyrimidin-5-yl)quinolin-8-yl)methanesulfonamide]
GLO1 inhibition compared with 8-MSQ, in words [1]: not well tolerated

IC50 [1]: 1900 ± 200 nM
SMILES: O=c1cc(-c2ccccc2)cc(-c2ccccc2)n1O [Chugai-1, 1-hydroxy-4,6-diphenylpyridin-2(1H)-one, reference compound]
IC50 (human GLO1; value reported in the original literature report): 1190 nM

SMILES: CS(=O)(=O)Nc1ccc(-c2ccncc2)c2cccnc12 [Compound 38, N-(5-(Pyridin-4-yl)quinolin-8-yl)methanesulfonamide]
GLO1 inhibition compared with 8-MSQ, in words [1]: not well tolerated

SMILES: COc1ccccc1S(=O)(=O)Nc1cccc2cccnc12 [Compound 17, 2-Methoxy-N-(quinolin-8-yl)benzenesulfonamide]
GLO1 inhibition compared with 8-MSQ, in words [1]: not tolerated

inhibition in second MBP library screening ([1]; fragment concentration 50 μM): essentially complete inhibition
SMILES: CS(=O)(=O)Nc1cccc2cccnc12 [Compound 8-MSQ, N-(Quinolin-8-yl)methanesulfonamide]

SMILES: COc1cc(CCc2cc(NS(=O)(=O)c3ccccn3)c3ncccc3c2)cc(OC)c1 [Compound 60, N-(6-(3,5-Dimethoxyphenethyl)quinolin-8-yl)pyridine-2-sulfonamide]
locomotor activity in open field vs vehicle (FVB/NJ mice [2]): no effect | observational assessment of toxicity (mice; doses up to 100 mg/kg i.p.): no adverse responses | immobility in the FST vs vehicle (FVB/NJ mice [3]): reduction in percent immobility; also recorded: significant decrease in the time spent immobile; also recorded: reduced immobility | increase of MG levels in brain vs vehicle-treated mice (MG levels in brain; 12.5 mg/kg i.p., between 30 and 240 min post-dose): approximately 11 fold | MG per mg brain tissue (MG levels in brain; 12.5 mg/kg i.p.): 11.8±4.1 ng/mg of brain tissue | MG per mg brain tissue (MG levels in brain; 25 mg/kg i.p.): 14.1±3.1 ng/mg of brain tissue | increase in brain MG levels compared to vehicle-treated mice (MG levels in brain; summary statement in discussion): > 10 fold

improvement in inhibition relative to 8-MSQ ([1]; ratio of IC50 values vs 8-MSQ): 2 fold
SMILES: O=S(=O)(Nc1cccc2cccnc12)c1ccccc1 [Compound 8, N-(Quinolin-8-yl)benzenesulfonamide]

SMILES: COCCCn1ccc2cc(-c3cc(-c4ccccc4)cc(=O)n3O)cnc21 [Chugai-3d]
IC50 (human GLO1; reported by Chugai Pharmaceuticals): 11 nM
